Our source for the Activity, DC50 and fold change (FC) values is ChEMBL document CHEMBL4602720, “Degradation versus Inhibition: Development of Proteolysis-Targeting Chimeras for Overcoming Statin-Induced Compensatory Upregulation of 3-Hydroxy-3-methylglutaryl Coenzyme A Reductase” (J Med Chem, 2020).

The structures appear in SMILES notation. Calls of active or inactive are those of the source.

Series [1] deals with Protein cereblon/3-hydroxy-3-methylglutaryl-coenzyme A reductase (Homo sapiens) (UniProt P04035+Q96SW2). Put plainly: Protac activity at CRBN/HMGCR in human Huh7 cells assessed as induction of HMGCR degradation at 0.01 to 1 uM after 16 hrs by Western blot analysis. Format: cell-based. As to conditions: Huh-7. In general terms: A western blot detects proteins with antibodies after separation by electrophoresis.

Series [2] can be described thus: Effect on HMGCR mRNA expression in Chinese hamster SRD15 cells at 1 uM after 16 hrs by quantitative real-time PCR analysis. Format: ADME, Cricetulus griseus. The method in brief:
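SRD15 cells (Insig-1/Insig-2-deficient CHO-7) in Medium A with 5% FBS, compound for 16 h; Hmgcr mRNA by quantitative real-time PCR in triplicate, comparative CT method normalized to hamster GAPDH, control defined as 1; mean ± s.d., n = 3 independent experiments.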
(In general: Real-time PCR tracks product formation cycle by cycle.)

Series [3] has as its target T1, Protein cereblon/3-hydroxy-3-methylglutaryl-coenzyme A reductase (Cricetulus griseus, UniProt P00347+G3H338).
T1 sequence (P00347 whole entry): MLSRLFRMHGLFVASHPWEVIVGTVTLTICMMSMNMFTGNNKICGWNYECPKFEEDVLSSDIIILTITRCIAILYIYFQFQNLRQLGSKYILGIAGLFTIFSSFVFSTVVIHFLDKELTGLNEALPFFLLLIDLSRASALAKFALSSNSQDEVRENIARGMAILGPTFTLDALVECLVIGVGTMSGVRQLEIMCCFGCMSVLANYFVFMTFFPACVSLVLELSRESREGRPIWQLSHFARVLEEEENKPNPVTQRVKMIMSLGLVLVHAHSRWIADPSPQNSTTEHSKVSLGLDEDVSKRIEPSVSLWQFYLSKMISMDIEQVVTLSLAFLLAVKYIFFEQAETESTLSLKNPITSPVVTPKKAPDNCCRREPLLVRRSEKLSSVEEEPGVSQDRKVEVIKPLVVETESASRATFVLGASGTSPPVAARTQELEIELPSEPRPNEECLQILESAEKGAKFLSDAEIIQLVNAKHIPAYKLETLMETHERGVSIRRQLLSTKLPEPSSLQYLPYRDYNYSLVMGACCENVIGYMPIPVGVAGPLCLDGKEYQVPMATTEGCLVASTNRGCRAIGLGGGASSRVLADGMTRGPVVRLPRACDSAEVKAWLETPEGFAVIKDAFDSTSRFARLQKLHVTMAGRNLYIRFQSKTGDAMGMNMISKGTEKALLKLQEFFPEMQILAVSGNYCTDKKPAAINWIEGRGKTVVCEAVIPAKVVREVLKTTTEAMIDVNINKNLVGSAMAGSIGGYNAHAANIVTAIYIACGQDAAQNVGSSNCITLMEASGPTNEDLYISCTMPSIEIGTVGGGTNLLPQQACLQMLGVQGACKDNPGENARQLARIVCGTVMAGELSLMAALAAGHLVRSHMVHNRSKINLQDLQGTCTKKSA
T1 sequence (G3H338 whole entry): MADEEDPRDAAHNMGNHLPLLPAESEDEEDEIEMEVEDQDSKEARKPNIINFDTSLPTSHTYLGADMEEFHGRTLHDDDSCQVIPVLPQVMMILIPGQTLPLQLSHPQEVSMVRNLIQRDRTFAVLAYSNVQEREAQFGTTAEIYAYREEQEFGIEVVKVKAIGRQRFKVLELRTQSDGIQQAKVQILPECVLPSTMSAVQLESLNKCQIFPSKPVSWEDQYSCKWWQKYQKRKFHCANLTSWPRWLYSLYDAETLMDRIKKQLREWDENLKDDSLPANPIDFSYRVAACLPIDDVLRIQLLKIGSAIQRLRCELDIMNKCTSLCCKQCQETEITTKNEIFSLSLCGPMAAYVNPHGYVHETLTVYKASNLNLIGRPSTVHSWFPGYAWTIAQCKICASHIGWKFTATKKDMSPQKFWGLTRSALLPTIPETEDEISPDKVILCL
The series is described as follows: (§1) Protac activity at CRBN/HMGCR in Insig-1/Insig-2 deficient Chinese hamster SRD15 cells assessed as induction of HMGCR degradation after 16 hrs by immunoblotting analysis. The method in brief: (§2)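 SRD15 cells treated with compound at varying concentrations for 16 h, final DMSO ≤0.1%; RIPA lysates (Lowry protein) immunoblotted for HMGCR, densitometry normalized to actin, DMSO set to 1; DC50 = concentration giving 50% loss versus DMSO, fitted to dose-response curve, mean of 3 independent experiments.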

In series [4] the target is T2, Protein cereblon/3-hydroxy-3-methylglutaryl-coenzyme A reductase (Cricetulus griseus) (UniProt P00347+G3H338). Described as §1. The method in brief:
as §2

In series [5] the target is T2, Protein cereblon/3-hydroxy-3-methylglutaryl-coenzyme A reductase (Cricetulus griseus). The series is described as follows: Protac activity at CRBN/HMGCR in Insig-1/Insig-2 deficient Chinese hamster SRD15 cells assessed as HMGCR level at 1 uM after 16 hrs in presence of 1 uM P22A-Et by immunoblotting analysis (reference value: 1).
Series [6] has as its target T3, Thioredoxin domain-containing protein 11 (Homo sapiens) (UniProt Q6PKC3).
T3 sequence (whole entry): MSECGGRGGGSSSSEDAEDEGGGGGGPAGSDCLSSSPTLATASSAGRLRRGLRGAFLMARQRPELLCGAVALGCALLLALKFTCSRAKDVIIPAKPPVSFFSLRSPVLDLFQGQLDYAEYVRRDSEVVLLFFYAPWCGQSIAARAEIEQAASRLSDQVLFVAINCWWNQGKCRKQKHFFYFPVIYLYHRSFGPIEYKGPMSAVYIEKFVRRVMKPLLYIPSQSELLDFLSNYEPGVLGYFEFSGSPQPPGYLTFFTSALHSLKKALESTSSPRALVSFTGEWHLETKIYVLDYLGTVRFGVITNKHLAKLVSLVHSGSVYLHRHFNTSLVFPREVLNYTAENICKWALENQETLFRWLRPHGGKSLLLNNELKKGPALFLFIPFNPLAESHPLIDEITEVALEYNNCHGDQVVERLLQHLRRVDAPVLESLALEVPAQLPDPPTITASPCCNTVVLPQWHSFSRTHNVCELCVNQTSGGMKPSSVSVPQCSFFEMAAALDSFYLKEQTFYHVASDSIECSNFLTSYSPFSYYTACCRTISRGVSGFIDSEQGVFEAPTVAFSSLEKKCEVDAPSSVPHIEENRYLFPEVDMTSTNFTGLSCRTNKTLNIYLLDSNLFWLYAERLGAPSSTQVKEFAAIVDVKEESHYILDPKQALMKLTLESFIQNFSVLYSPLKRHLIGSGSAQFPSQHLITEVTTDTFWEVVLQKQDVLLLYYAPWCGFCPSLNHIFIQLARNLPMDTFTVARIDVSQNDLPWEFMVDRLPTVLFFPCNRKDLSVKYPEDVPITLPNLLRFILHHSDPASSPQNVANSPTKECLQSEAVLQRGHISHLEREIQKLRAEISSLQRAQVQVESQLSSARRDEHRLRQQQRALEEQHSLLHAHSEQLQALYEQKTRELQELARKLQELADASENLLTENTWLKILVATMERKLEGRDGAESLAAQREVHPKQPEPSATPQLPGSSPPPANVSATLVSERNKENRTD
Put plainly: Activation of TXNDC11 (unknown origin).

One may read the DC50 as the concentration giving 50% degradation.

Chain of Protein cereblon/3-hydroxy-3-methylglutaryl-coenzyme A reductase (Homo sapiens) (P04035 whole entry, looked up): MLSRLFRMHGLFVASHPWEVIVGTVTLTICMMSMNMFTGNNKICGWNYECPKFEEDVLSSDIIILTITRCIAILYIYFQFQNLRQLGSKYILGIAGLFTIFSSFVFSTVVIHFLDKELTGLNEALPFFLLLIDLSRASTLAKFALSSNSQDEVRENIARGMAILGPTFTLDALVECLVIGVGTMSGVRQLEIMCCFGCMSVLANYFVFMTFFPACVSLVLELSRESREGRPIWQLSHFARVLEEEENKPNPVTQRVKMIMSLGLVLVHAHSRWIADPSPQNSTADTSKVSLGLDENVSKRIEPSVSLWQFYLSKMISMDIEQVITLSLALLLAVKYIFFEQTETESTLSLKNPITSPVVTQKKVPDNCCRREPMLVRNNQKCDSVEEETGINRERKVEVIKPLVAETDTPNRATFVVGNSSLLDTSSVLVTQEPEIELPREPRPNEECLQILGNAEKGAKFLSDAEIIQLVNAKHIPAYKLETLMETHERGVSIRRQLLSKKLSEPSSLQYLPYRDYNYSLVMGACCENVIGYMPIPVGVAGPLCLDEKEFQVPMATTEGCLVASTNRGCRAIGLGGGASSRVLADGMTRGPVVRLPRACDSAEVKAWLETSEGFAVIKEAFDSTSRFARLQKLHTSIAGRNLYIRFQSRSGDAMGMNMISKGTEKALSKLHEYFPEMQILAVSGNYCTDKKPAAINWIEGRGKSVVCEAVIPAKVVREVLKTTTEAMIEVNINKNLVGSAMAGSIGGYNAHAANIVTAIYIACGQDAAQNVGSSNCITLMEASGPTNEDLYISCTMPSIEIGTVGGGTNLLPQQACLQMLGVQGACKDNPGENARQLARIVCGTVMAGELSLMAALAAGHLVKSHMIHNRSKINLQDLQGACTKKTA
Chain of Protein cereblon/3-hydroxy-3-methylglutaryl-coenzyme A reductase (Homo sapiens) (Q96SW2 whole entry, looked up): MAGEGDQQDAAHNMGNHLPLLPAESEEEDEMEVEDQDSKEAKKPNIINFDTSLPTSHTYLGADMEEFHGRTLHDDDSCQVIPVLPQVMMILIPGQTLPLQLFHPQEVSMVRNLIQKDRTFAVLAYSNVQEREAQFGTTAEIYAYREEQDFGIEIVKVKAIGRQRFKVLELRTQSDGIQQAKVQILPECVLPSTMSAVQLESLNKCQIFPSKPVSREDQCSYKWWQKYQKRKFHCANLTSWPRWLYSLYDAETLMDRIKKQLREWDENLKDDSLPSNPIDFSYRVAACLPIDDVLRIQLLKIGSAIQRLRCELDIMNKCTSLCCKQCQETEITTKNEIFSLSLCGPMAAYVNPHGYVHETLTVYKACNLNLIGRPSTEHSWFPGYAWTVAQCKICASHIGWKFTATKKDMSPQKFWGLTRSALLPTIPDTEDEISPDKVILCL

For `CC(C)c1c(C(=O)Nc2ccccc2)c(-c2cccc(OCCCc3cn(CCOCCOCCOCCOCCNc4cccc5c4C(=O)N(C4CCC(=O)NC4=O)C5=O)nn3)c2)c(-c2ccc(F)cc2)n1CC[C@@H](O)C[C@@H](O)CC(=O)O` (stereo partly specified), the outcome in series [1] was Active. In addition, the Activity entry in series [2] was “Non-Toxic”; in series [4] it was “Dose-dependent effect”. In series [3], the DC50 was 100 nM. Also, the fold change (FC) in series [5] is 1.1; in series [6] it was 7.
